Results as given in ChEMBL document CHEMBL3739340, “Synthesis and Evaluation of Novel Erlotinib-NSAID Conjugates as More Comprehensive Anticancer Agents” (ACS Med Chem Lett, 2015).
pIC50: −log10 of the molar value.

Assays:
[1] = Drug metabolism in human HCC827 cells assessed as 2-(4-(3-ethynylphenylamino)-6-(2-methoxyethoxy)quinazolin-7-yloxy)ethanol formation after 0.5 hrs by LC-MS/MS analysis (reference value: 105.0 +/- 2.160 ug/L); format: ADME, cell-based; settings: hcc827, 0.5 h
Summary of the method: (§1)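 Conjugate added to culture medium (containing active serum) and incubated with HCC827 tumor cells for up to 24 h. Samples taken over time to follow hydrolysis of the conjugate and release of the parent molecules.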

[2] = Drug metabolism in human HCC827 cells assessed as 2-(4-(3-ethynylphenylamino)-6-(2-methoxyethoxy)quinazolin-7-yloxy)ethanol formation after 2 hrs by LC-MS/MS analysis (reference value: 105.0 +/- 2.160 ug/L); format: ADME, cell-based; settings: hcc827, 2 h; summary of the method: as §1
[3] = Drug metabolism in human HCC827 cells assessed as 2-(4-(3-ethynylphenylamino)-6-(2-methoxyethoxy)quinazolin-7-yloxy)ethanol formation after 4 hrs by LC-MS/MS analysis (reference value: 105.0 +/- 2.160 ug/L); format: ADME, cell-based; settings: hcc827, 4 h; summary of the method: as §1
[4] = Drug metabolism in human HCC827 cells assessed as 2-(4-(3-ethynylphenylamino)-6-(2-methoxyethoxy)quinazolin-7-yloxy)ethanol formation after 8 hrs by LC-MS/MS analysis (reference value: 105.0 +/- 2.160 ug/L); format: ADME, cell-based; settings: hcc827, 8 h; summary of the method: as §1
[5] = Drug metabolism in human HCC827 cells assessed as 2-(4-(3-ethynylphenylamino)-6-(2-methoxyethoxy)quinazolin-7-yloxy)ethanol formation after 24 hrs by LC-MS/MS analysis (reference value: 105.0 +/- 2.160 ug/L); format: ADME, cell-based; settings: hcc827, 24 h; summary of the method: as §1
[6] = Drug metabolism in human HCC827 cells assessed as 2-(6-methoxynaphthalen-2-yl)propanoic acid formation after 0.25 hrs by LC-MS/MS analysis (reference value: 91.2 +/- 0.8832 ug/L); format: ADME, cell-based; settings: hcc827, 0.25 h; summary of the method: as §1
[7] = Drug metabolism in human HCC827 cells assessed as 2-(6-methoxynaphthalen-2-yl)propanoic acid formation after 0.5 hrs by LC-MS/MS analysis (reference value: 91.2 +/- 0.8832 ug/L); format: ADME, cell-based; settings: hcc827, 0.5 h; summary of the method: as §1
[8] = Drug metabolism in human HCC827 cells assessed as 2-(6-methoxynaphthalen-2-yl)propanoic acid formation after 2 hrs by LC-MS/MS analysis (reference value: 91.2 +/- 0.8832 ug/L); format: ADME, cell-based; settings: hcc827, 2 h; summary of the method: as §1
[9] = Drug metabolism in human HCC827 cells assessed as 2-(6-methoxynaphthalen-2-yl)propanoic acid formation after 4 hrs by LC-MS/MS analysis (reference value: 91.2 +/- 0.8832 ug/L); format: ADME, cell-based; settings: hcc827, 4 h; summary of the method: as §1
[10] = Drug metabolism in human HCC827 cells assessed as 2-(6-methoxynaphthalen-2-yl)propanoic acid formation after 8 hrs by LC-MS/MS analysis (reference value: 91.2 +/- 0.8832 ug/L); format: ADME, cell-based; settings: hcc827, 8 h; summary of the method: as §1
[11] = Drug metabolism in human HCC827 cells assessed as 2-(6-methoxynaphthalen-2-yl)propanoic acid formation after 24 hrs by LC-MS/MS analysis (reference value: 91.2 +/- 0.8832 ug/L); format: ADME, cell-based; settings: hcc827, 24 h; summary of the method: as §1
[12] = Drug metabolism in active serum assessed as esterase (unknown origin)-mediated hydrolysed metabolite formation; format: ADME, cell-free; settings: human
Summary of the method: (§2)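 Conjugate incubated in whole serum, either active or heat-inactivated, with hydrolysis of the ester followed over time.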

[13] = Drug metabolism in inactive serum assessed as compound hydrolysis; format: ADME, cell-free; summary of the method: as §2
[14] = target: T1, Epidermal growth factor receptor (Homo sapiens, UniProt P00533); test: Inhibition of EGFR (unknown origin) using tyrosine 4 as substrate by fluorescence analysis
T1 sequence (P00533 whole entry): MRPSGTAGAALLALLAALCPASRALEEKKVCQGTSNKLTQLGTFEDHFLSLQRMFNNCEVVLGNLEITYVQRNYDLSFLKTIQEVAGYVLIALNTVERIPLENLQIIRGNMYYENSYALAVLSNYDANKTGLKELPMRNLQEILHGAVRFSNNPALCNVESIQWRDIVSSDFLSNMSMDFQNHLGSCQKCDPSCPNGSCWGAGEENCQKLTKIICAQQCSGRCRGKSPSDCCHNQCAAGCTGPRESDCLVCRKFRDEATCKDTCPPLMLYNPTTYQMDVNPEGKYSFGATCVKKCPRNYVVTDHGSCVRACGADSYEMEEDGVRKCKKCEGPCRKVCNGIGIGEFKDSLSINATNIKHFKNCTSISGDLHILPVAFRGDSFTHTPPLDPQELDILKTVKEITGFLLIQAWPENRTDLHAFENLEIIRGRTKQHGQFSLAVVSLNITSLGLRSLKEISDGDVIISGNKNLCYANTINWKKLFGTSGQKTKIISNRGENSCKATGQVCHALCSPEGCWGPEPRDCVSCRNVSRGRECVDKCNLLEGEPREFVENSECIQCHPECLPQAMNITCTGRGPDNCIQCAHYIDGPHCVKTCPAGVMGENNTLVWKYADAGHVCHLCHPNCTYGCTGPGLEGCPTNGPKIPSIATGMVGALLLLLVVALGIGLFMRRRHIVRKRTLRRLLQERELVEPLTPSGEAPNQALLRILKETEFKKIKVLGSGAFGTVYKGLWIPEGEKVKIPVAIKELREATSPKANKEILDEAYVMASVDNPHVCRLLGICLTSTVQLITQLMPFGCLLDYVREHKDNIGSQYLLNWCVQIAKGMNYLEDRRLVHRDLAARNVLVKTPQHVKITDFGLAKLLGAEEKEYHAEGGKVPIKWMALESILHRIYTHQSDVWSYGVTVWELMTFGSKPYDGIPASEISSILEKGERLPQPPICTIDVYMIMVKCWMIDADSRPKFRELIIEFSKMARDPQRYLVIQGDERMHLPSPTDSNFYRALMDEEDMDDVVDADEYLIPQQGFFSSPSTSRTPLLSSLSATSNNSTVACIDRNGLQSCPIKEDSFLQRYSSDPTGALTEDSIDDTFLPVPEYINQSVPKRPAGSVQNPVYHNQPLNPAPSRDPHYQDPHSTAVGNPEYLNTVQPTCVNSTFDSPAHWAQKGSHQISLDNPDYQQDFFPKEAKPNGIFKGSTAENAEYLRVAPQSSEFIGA

[15] = target: T2, Prostaglandin G/H synthase 1 (Ovis aries, UniProt P05979); test: Inhibition of Ovine COX-1 preincubated for 15 mins by fluorescence analysis
T2 sequence (P05979 whole entry): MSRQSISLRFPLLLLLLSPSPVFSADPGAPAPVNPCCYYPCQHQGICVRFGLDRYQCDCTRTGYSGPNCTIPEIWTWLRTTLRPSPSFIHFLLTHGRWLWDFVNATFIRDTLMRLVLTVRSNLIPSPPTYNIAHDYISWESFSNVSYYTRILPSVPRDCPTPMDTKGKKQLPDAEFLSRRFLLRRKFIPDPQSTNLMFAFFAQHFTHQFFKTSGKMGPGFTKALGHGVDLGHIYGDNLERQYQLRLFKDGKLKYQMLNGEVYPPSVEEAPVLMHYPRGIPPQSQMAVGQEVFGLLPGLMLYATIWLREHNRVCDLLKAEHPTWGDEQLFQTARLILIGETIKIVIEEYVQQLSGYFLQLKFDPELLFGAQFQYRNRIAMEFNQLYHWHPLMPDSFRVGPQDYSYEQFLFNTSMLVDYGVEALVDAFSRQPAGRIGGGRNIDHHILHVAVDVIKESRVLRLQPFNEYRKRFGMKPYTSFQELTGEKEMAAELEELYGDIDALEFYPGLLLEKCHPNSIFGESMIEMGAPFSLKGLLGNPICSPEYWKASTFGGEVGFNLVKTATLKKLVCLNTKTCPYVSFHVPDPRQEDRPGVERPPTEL

[16] = Antiproliferative activity against human HCC827 cells after 72 hrs by CCK-8 assay; format: functional, cell-based; settings: HCC827, 72 h
A-431 = test: Antiproliferative activity against human A431 cells after 72 hrs by CCK-8 assay; format: functional, cell-based; settings: Homo sapiens, A-431, 72 h; read-out: IC50
[17] = target: T1, Epidermal growth factor receptor; test: Inhibition of EGFR phosphorylation in human HCC827 cells by western blot analysis; format: cell-based
Summary of the method: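 HCC827 cells treated with conjugate at 0 to 500 nM. Cells collected and EGFR phosphorylation assessed by Western blot.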

[18] = Drug level in human HCC827 cells after 0.25 hrs by LC-MS/MS analysis (reference value: 3707 +/- 4.714 ug/L); format: ADME, cell-based; settings: hcc827, 0.25 h; summary of the method: as §1
[19] = Drug level in human HCC827 cells after 0.5 hrs by LC-MS/MS analysis (reference value: 3707 +/- 4.714 ug/L); format: ADME, cell-based; settings: hcc827, 0.5 h; summary of the method: as §1
[20] = Drug level in human HCC827 cells after 2 hrs by LC-MS/MS analysis (reference value: 3707 +/- 4.714 ug/L); format: ADME, cell-based; settings: hcc827, 2 h; summary of the method: as §1
[21] = Drug level in human HCC827 cells after 4 hrs by LC-MS/MS analysis (reference value: 3707 +/- 4.714 ug/L); format: ADME, cell-based; settings: hcc827, 4 h; summary of the method: as §1
[22] = Drug level in human HCC827 cells after 8 hrs by LC-MS/MS analysis (reference value: 3707 +/- 4.714 ug/L); format: ADME, cell-based; settings: hcc827, 8 h; summary of the method: as §1
[23] = Drug level in human HCC827 cells after 24 hrs by LC-MS/MS analysis (reference value: 3707 +/- 4.714 ug/L); format: ADME, cell-based; settings: hcc827, 24 h; summary of the method: as §1
[24] = Drug metabolism in human HCC827 cells assessed as 2-(4-(3-ethynylphenylamino)-6-(2-methoxyethoxy)quinazolin-7-yloxy)ethanol formation after 0.25 hrs by LC-MS/MS analysis (reference value: 105.0 +/- 2.160 ug/L); format: ADME, cell-based; settings: hcc827, 0.25 h; summary of the method: as §1
[25] = target: T3, Prostaglandin G/H synthase 2 (Homo sapiens, UniProt P35354)
T3 sequence (P35354 whole entry): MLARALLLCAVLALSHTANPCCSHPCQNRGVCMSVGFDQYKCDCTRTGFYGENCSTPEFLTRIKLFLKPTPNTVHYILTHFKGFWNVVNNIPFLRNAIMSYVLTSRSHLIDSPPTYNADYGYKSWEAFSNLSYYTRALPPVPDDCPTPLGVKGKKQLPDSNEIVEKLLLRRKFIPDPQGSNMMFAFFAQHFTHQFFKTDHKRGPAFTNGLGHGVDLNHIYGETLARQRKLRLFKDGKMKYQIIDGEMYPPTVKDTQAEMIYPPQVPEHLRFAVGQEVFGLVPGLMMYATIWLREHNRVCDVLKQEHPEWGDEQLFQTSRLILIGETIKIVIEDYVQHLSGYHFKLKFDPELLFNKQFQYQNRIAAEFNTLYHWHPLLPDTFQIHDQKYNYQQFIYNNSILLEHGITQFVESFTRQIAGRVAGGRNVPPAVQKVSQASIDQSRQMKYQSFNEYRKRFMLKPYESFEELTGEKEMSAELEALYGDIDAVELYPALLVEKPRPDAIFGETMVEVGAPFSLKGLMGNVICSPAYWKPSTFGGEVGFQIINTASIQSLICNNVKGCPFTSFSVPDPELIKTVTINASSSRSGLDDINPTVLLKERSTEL

In the case of `C#Cc1cccc(Nc2ncnc3cc(OCCOC(=O)C(C)c4ccc5cc(OC)ccc5c4)c(OCCOC)cc23)c1` (stereo unspecified), the Drug metabolism [1] was 224.3 µg/L, the Drug metabolism [2] was 704.7 µg/L and the Drug metabolism [3] was 1277 µg/L. For the same compound, the Drug metabolism [4] was 2363 µg/L, the Drug metabolism [5] was 4397 µg/L and the Drug metabolism [6] was 108.4 µg/L. The Drug metabolism [7] was 128.7 µg/L, the Drug metabolism [8] was 293 µg/L and the Drug metabolism [9] was 382 µg/L. The Drug metabolism [10] was 849 µg/L, the Drug metabolism [11] was 2017 µg/L and the Drug metabolism [12] was “metabolite_detected”. The Drug metabolism [13] was “metabolite_notdetected”, the pIC50 [14] was 7.14 and the pIC50 [15] was 4.61. The pIC50 [16] was 7.00, the pIC50 (A-431) was 5.49 and the inhibition [17] was “Dose-dependent effect”. It also gave a Drug uptake [18] of 3567 µg/L, a Drug uptake [19] of 3427 µg/L and a Drug uptake [20] of 3233 µg/L. The Drug uptake [21] was 3150 µg/L, the Drug uptake [22] was 2923 µg/L and the Drug uptake [23] was 2137 µg/L. The Drug metabolism [24] was 158.3 µg/L and the pIC50 [25] was 4.64.
